Data: ChEMBL document CHEMBL1140318, “Potent androgen antagonists based on carborane as a hydrophobic core structure” (J Med Chem, 2005)

Molecular target: Androgen receptor (Homo sapiens) (UniProt P10275)
Assay: Percent displacement of [3H]DHT binding to human androgen receptor expressed in Escherichia coli strain HB-101 at 10 uM
Procedure, shortened: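 GST-hAR ligand-binding domain expressed in E. coli HB-101 (1 mM IPTG, 27 °C, 4.5 h); crude sonicate diluted to 0.3-0.5 mg/mL protein (20 mM Tris-HCl pH 8.0, 0.3 M KCl, 1 mM EDTA). Incubated 15 h at 4 °C in dark with 4 nM [3H]DHT and 1 μM triamcinolone acetonide (final). Nonspecific binding measured with 200-fold unlabeled DHT. Dextran/γ-globulin-charcoal separation, supernatant scintillation-counted.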

Chain of UniProt P10275 (P10275 whole entry): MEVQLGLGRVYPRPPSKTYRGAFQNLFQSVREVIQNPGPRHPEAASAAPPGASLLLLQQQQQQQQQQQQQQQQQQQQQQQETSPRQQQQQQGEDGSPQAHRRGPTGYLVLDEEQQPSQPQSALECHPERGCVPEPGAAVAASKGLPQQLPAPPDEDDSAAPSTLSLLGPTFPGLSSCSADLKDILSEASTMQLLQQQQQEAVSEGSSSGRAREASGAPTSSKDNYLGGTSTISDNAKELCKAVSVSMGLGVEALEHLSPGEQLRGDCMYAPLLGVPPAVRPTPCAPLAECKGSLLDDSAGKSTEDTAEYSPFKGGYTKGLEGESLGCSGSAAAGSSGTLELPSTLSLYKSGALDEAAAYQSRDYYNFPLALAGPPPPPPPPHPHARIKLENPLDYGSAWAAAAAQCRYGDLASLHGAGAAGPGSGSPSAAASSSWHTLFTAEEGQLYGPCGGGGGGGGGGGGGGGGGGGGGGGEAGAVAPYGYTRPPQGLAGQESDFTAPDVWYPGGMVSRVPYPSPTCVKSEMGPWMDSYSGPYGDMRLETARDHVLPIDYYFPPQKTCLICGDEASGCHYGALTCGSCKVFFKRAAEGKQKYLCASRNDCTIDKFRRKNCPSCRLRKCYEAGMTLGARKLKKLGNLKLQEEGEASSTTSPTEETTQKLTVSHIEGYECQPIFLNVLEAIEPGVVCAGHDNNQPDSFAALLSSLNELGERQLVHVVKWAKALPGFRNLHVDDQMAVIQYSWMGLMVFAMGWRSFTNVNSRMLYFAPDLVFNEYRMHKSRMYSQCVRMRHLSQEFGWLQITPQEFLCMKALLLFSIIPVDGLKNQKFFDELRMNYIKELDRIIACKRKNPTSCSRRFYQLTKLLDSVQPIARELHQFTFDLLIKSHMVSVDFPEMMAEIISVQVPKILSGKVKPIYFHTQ

| Substance | Binding affinity [%] |
| --- | --- |
| 1-(2-Hydroxyethyl)-12-(3-nitrophenyl)-1,12-dicarbacloso-dodecaborane | 63 |
| 1-(3-Hydroxypropyl)-12-(3-nitrophenyl)-1,12-dicarbacloso-dodecaborane | 39 |
| 1-(3-Nitrophenyl)-1,12-dicarba-closo-dodecaborane | 36 |
| 1-(3-Nitrophenyl)-1,12-dicarba-closo-dodecaborane-1-carboxylic Acid | 35 |
| 1-(4-Hydroxybutyl)-12-(3-nitrophenyl)-1,12-dicarbacloso-dodecaborane | 20 |
| 1-(4-Nitrophenyl)-1,12-dicarba-closo-dodecaborane | 29 |
| 1-Hydroxy-12-(3-cyanophenyl)-1,12-dicarba-closo-dodecaborane | 66 |
| 1-Hydroxy-12-(3-nitrophenyl)-1,12-dicarba-closo-dodecaborane | 75 |
| 1-Hydroxy-12-(4-cyanophenyl)-1,12-dicarba-closo-dodecaborane | 50 |
| 1-Hydroxy-12-(4-nitrophenyl)-1,12-dicarba-closo-dodecaborane | 53 |
| 1-Hydroxymethyl-7-(3-nitrophenyl)-1,7-dicarba-closododecaborane | 54 |
| 1-Hydroxymethyl-7-(4-nitrophenyl)-1,7-dicarba-closododecaborane | 60 |
| 1-Hydroxymethyl-12-(3-cyanophenyl)-1,12-dicarbacloso-dodecaborane | 95 |
| 1-Hydroxymethyl-12-(3-nitrophenyl)-1,12-dicarba-closododecaborane | 97 |
| 1-Hydroxymethyl-12-(4-cyanophenyl)-1,12-dicarbacloso-dodecaborane | 54 |
| 1-Hydroxymethyl-12-(4-nitrophenyl)-1,12-dicarba-closodod caborane | 55 |
| 1-Methoxycarbonyl-12-(3-nitrophenyl)-1,12-dicarbacloso-dodecaborane | 18 |
